Consider 2 molecules from publication PMC9616053 (ACS chemical neuroscience, 2022).

One assay concerns the target T1, Casp6 (Homo sapiens, UniProt P55212).
T1 sequence (P55212 24-179 limits assumed): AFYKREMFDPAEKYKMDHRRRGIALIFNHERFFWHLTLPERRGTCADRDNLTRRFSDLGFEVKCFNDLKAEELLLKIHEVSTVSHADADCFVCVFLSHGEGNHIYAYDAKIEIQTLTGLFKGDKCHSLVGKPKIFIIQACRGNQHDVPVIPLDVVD
T1 sequence (P55212 194-293 limits assumed): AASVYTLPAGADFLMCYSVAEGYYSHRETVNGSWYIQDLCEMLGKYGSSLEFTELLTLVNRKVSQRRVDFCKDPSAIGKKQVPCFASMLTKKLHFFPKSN
Briefly: in vitro caspase panel assay, Casp6. Format: biochemical.

The target of the next assay is Cathepsin B (Homo sapiens, UniProt P07858). Briefly: Cathepsin B inhibition. It counts as biochemical.
For the next assay, the target named is T2, Casp7 (Homo sapiens, UniProt P55210).
T2 sequence (P55210 24-198 limits assumed): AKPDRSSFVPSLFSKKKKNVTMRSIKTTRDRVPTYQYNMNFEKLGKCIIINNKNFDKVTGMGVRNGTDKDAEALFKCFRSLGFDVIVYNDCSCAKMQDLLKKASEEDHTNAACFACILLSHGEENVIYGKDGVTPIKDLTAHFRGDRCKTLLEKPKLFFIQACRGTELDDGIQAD
T2 sequence (P55210 207-303 limits assumed): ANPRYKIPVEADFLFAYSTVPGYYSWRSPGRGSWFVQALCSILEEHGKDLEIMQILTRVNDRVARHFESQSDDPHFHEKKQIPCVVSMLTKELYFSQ
Briefly: in vitro caspase panel assay, Casp7. It counts as biochemical.

A further assay has as its target T3, Casp9 (Homo sapiens, UniProt P55211).
T3 sequence (P55211 1-315 limits assumed): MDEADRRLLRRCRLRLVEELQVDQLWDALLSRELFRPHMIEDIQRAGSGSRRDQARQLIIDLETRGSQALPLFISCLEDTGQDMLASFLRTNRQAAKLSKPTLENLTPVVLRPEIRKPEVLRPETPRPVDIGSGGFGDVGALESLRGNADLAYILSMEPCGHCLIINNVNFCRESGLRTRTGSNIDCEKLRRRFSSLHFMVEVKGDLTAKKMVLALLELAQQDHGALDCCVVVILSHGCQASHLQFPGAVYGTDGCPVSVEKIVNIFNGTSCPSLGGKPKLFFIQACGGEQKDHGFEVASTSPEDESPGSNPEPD
T3 sequence (P55211 331-416 limits assumed): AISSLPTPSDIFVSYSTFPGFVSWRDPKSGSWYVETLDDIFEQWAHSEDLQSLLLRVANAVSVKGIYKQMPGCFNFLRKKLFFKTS
Nature of the assay: in vitro caspase panel assay, Casp9. It counts as biochemical.

The test system of assay [1] is primary hippocampal neurons from transgenic mice overexpressing P301S tau. Nature of the assay: mEPSC recording in primary hippocampal neurons from PS19. The settings on record: 10 μM, 3 days; for average frequency of mEPSCs: six groups. Format: cell-based, mouse.
Assay [2] has as its target T4, Casp2-mediated cleavage of tau at D314 (Homo sapiens, UniProt P42575).
T4 sequence (P42575 170-325 limits assumed): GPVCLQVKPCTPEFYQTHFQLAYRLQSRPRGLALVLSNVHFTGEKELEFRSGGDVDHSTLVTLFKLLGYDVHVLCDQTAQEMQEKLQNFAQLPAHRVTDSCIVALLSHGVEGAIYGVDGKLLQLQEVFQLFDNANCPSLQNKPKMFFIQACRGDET
T4 sequence (P42575 348-452 limits assumed): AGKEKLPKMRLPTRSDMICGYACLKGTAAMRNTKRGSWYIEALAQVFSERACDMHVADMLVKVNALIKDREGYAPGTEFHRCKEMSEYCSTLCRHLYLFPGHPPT
Briefly: in vitro caspase-2-catalyzed tau cleavage assay. It counts as biochemical.

In a further assay the target is T5, Casp2 (Homo sapiens, UniProt P42575).
T5 sequence (P42575 170-325 limits assumed): T4 sequence (P42575 170-325 limits assumed)
T5 sequence (P42575 348-452 limits assumed): T4 sequence (P42575 348-452 limits assumed)
Briefly: fluorescence-based in vitro biochemical.

In the next assay the target is T6, Casp1 (Homo sapiens, UniProt P29466).
T6 sequence (P29466 120-297 limits assumed): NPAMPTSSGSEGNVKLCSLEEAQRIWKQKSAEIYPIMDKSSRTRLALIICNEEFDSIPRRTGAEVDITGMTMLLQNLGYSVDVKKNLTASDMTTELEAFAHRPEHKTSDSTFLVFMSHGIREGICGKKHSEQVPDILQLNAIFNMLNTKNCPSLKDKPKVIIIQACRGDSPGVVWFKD
T6 sequence (P29466 317-404 limits assumed): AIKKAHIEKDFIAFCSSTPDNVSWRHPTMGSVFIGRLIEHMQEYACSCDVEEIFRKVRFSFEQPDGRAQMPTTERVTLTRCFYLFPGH
Nature of the assay: in vitro caspase panel assay, Casp1. Format: biochemical.

For assay [3], the system named is cultured rat hippocampal neurons expressing P301S tau. Format: cell-based. The settings on record: 10 μM for 3 days, versus untreated wild-type and P301S tau neurons. The method, boiled down: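 Primary hippocampal cultures from Sprague-Dawley rat pups at postnatal day 0 or 1. At 5–7 DIV, neurons were co-transfected with plasmids for DsRed (morphology label) and GFP-tagged wild-type or P301S tau. Test compound was added at 17–18 DIV for 3 days. Live neurons were imaged at 20–21 DIV.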

The target of the next assay is Thrombin a (Homo sapiens, UniProt P00734). Nature of the assay: Thrombin a inhibition. Format: biochemical.
The target in a further assay is T7, Casp3 (Homo sapiens, UniProt P42574).
T7 sequence (P42574 29-175 limits assumed): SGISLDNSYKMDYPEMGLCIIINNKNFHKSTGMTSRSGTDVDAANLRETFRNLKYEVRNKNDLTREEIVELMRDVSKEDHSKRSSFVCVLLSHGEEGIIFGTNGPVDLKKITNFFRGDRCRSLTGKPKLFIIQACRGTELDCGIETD
T7 sequence (P42574 176-277 limits assumed): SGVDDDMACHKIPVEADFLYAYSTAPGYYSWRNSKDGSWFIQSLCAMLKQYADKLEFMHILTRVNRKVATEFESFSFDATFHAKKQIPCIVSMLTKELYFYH
Briefly: fluorescence-based in vitro biochemical. To be noted: for Casp2 Selectivity, Ki (Casp3) / Ki (Casp2): Table 1.

pIC50, pKi: −log10 of the molar value. *1 amine or outer side, *2 acyl side, *3 side chain or, on linkers, in order; H or OH if unused. Where a SMILES comes first, the peptide text is derived from it. [ ]: non-standard residue; d: D form. X1 = Cc1ccc2c(c1)CCN([*:1])[C@@H]2C(=O)[*:2] A value given as a limit tells only on which side of the number the result lay.

With `Cc1ccc2c(c1)CCN(C(=O)[C@@H](NC(=O)[C@H](CCCC(=O)O)NC(=O)[C@@H]1Cc3ccccc3N1)C(C)C)[C@@H]2C(=O)N[C@H](C#N)CC(=O)O` [Compound 1, (S)-6-(((S)-1-((S)-1-(((S)-2-carboxy-1-cyanoethyl)carbamoyl)-6-methyl-3,4-dihydroisoquinolin-2(1H)-yl)-3-methyl-1-oxobutan-2-yl)amino)-5-((S)-indoline-2-carboxamido)-6-oxohexanoic acid], on Casp6, the pKi was less than 4.00 and the “selectivity Casp2 versus Casp6” value was more than 2000 fold. Moreover, on Cathepsin B, the pIC50 was 4.73 and the “activity at cathepsin B” value is recorded as “weak activity”. Besides, on Casp7, the pKi was 4.80 and the “selectivity Casp2 versus Casp7” value is more than 2000 fold. For the same molecule, at Casp9, the pKi was less than 4.50 and the “selectivity Casp2 versus Casp9” value was more than 2000 fold. In assay [1], the “average amplitude of mEPSC responses, Tau −/+ versus Tau −/− neurons” value is “do not differ significantly”; the “cumulative curve of mEPSC amplitudes, Tau −/+ compared with Tau −/−” value is listed as “not significantly shifted”; the “average frequency of mEPSCs” value is listed as “no significant differences”. In addition, the pIC50 in assay [2] was 5.69. On Casp2, this molecule had a pKi of 8.12. Also, at Casp1, the pKi is less than 4.00 and the “selectivity Casp2 versus Casp1” value is recorded as more than 2000 fold. The “density of dendritic spines” value in [3] is given as “no significant differences”. In addition, at Thrombin a, the negative logarithm of the IC50 (pIC50) was less than 4.00 and the “activity at thrombin” value is “weak activity”. Besides, at Casp3, the pKi was 6.03 and the “Casp2 Selectivity, Ki (Casp3) / Ki (Casp2)” value came out at 123.
As for `CC(=O)N[C@H](C(=O)N[C@@H](CC(=O)O)C(=O)N[C@H](C(=O)N1CCc2cc(C)ccc2[C@H]1C(=O)N[C@H](C=O)CC(=O)O)C(C)C)C(C)C` [Compound 2b, (S)-3-((S)-2-acetamido-3-methylbutanamido)-4-(((S)-1-((S)-1-(((S)-1-carboxy-3-oxopropan-2-yl)carbamoyl)-6-methyl-3,4-dihydroisoquinolin-2(1H)-yl)-3-methyl-1-oxobutan-2-yl)amino)-4-oxobutanoic acid] (Ac-VDV[X1]D-aldehyde), the pKi was less than 4.00 at Casp6, less than 4.50 on Casp7, less than 4.50 on Casp9 and 5.56 on Casp1. Moreover, on Cathepsin B, the pIC50 was 4.42. For the same molecule, the “cumulative curve of mEPSC amplitudes, Tau −/+ compared with Tau −/−” value in assay [1] is “shifted to the left but less markedly”. For the same molecule, the “average frequency of mEPSCs” value in assay [1] is “no significant differences”. Further, the “Casp2 Selectivity, Ki (Casp3) / Ki (Casp2)” value at Casp3 is 70.

Broadly, the pKi is the Ki on a negative log10 scale, so that one unit is a factor of ten. Broadly, the pIC50 is the IC50 on a negative log10 scale, so that one unit is a factor of ten. A lower pIC50 goes with a large IC50.
